From ChEMBL document CHEMBL4261545, “Extraction of antioxidant and antiproliferative ingredients from fruits of Rubus chingii Hu by active tracking guidance” (Medchemcomm, 2017)
Values after ≈ are worked out from the molar mass of the structure shown. Active and inactive are the calls of the source. The rule behind the calls is not given here.

What was measured:
HepG2 [1] = assay: Cytotoxicity against human HepG2 cells after 24 hrs by MTT assay; format: functional, cell-based
Procedure, shortened: (§1)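 Cells grown in DMEM with 10% heat-inactivated FBS, penicillin and streptomycin at 37 °C, 5% CO2. Seeded 5×10^4 cells per well and treated 24 h after seeding. Samples dissolved in DMSO and diluted in medium, final DMSO under 0.1% (v/v). After 24 h exposure, MTT (0.5 mg mL-1) was added for 4 h at 37 °C and absorbance read at 490 nm. Inhibition % = (1 − ODsample/ODcontrol)×100, run in triplicate.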

Bel-7402 [2] = assay: Cytotoxicity against human Bel7402 cells after 24 hrs by MTT assay; format: functional, cell-based; procedure, shortened: as §1
A549 [3] = assay: Cytotoxicity against human A549 cells after 24 hrs by MTT assay; format: functional, cell-based; procedure, shortened: as §1
MCF7 [4] = assay: Cytotoxicity against human MCF7 cells after 24 hrs by MTT assay; format: functional, cell-based; procedure, shortened: as §1
Bel-7402 [5] = assay: Cytotoxicity against human Bel7402 cells assessed as inhibition of cell proliferation at 100 ug/ml after 24 hrs by MTT assay relative to control; format: functional; settings: for inhibition at 100 µg/mL: Bel-7402, 24 h; procedure, shortened: as §1
HepG2 [6] = assay: Cytotoxicity against human HepG2 cells assessed as inhibition of cell proliferation at 100 ug/ml after 24 hrs by MTT assay relative to control; format: functional
Procedure, shortened: (§2)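 Cells (from the CAS cell bank) were grown in DMEM with 10% heat-inactivated FBS, penicillin and streptomycin at 37 °C under 5% CO2. They were seeded at 5×10^4 cells/well and treated 24 h later. Samples were dissolved in DMSO and diluted in medium (final DMSO <0.1%) for 24 h. MTT (0.5 mg/mL) was added for 4 h at 37 °C and A490 read. Inhibition = (1 − OD sample/OD control)×100, in triplicate.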

A549 [7] = assay: Cytotoxicity against human A549 cells assessed as inhibition of cell proliferation at 100 ug/ml after 24 hrs by MTT assay relative to control; format: functional; procedure, shortened: as §2
MCF7 [8] = assay: Cytotoxicity against human MCF7 cells assessed as inhibition of cell proliferation at 100 ug/ml after 24 hrs by MTT assay relative to control; format: functional; procedure, shortened: as §2
MCF7 [9] = assay: Induction of morphological changes in human MCF7 cells after 24 hrs by phase contrast microscopic method; format: functional, cell-based
Procedure, shortened: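 MCF-7 cells were kept in DMEM with 10% heat-inactivated FBS at 37 °C, 5% CO2, exposed to compound for 24 h, then examined for morphological changes by phase-contrast microscopy.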

SMILES	Activity (HepG2 [1])	Activity (Bel-7402 [2])	Activity (A549 [3])	Activity (MCF7 [4])	inhibition at 100 µg/mL (Bel-7402 [5]) [%]	inhibition (HepG2 [6])	inhibition (Bel-7402 [5])	inhibition (A549 [7])	inhibition (MCF7 [8])	IC50 (HepG2 [1]; HepG2, 24 h) [µg/mL]	IC50 (Bel-7402 [2]; Bel-7402, 24 h) [µg/mL]	IC50 (A549 [3]; A549, 24 h) [µg/mL]	IC50 (MCF7 [4]; MCF7, 24 h) [µg/mL]	inhibition at 100 µg/mL (HepG2 [6]; HepG2, 24 h) [%]	inhibition at 100 µg/mL (A549 [7]; A549, 24 h) [%]	inhibition at 100 µg/mL (MCF7 [8]; MCF7, 24 h) [%]	Activity (MCF7 [9])
C[C@@]12CCC[C@@](C)(C(=O)O)[C@H]1CC[C@@]13C[C@@H](CC[C@H]12)[C@](O)(CO)C3	Dose-dependent effect	Dose-dependent effect	Dose-dependent effect	Dose-dependent effect													
CC1(C)CC[C@]2(C(=O)O)CC[C@]3(C)C(=CC[C@@H]4[C@@]5(C)CC[C@H](O)C(C)(C)[C@@H]5CC[C@]43C)[C@@H]2C1 [OLEANOLIC_ACID]	Dose-dependent effect	Dose-dependent effect	Dose-dependent effect	Dose-dependent effect	55.2												
CC[C@H](CC[C@@H](C)[C@H]1CC[C@H]2[C@@H]3CC=C4C[C@@H](O[C@@H]5O[C@H](CO)[C@@H](O)[C@H](O)[C@H]5O)CC[C@]4(C)[C@H]3CC[C@]12C)C(C)C	Dose-dependent effect	Dose-dependent effect	Dose-dependent effect	Dose-dependent effect													
O=c1[nH]cc(F)c(=O)[nH]1						Active	Active	Active	Active								
C[C@@H]1CC[C@]2(C(=O)O)CC[C@]3(C)C(=CC[C@@H]4[C@@]5(C)C[C@@H](O)[C@H](O)C(C)(C)[C@@H]5CC[C@]43C)[C@@H]2[C@]1(C)O [TOMENTIC ACID]	Dose-dependent effect	Dose-dependent effect	Dose-dependent effect	Dose-dependent effect	80.2					40.6 (≈ 83 µM)	54.2 (≈ 111 µM)	62.4 (≈ 128 µM)	24.2 (≈ 49.6 µM)	82.8	72.4	91.8	Active
